Screening results from PubChem.
Most compounds without a hit are left out; they make up all but 10% or so of the library.
Lmaj promast: reduces viability of Leishmania major promastigotes | AID 1063 | resazurin fluorescence viability | 200,000 compounds, 9% hits | inhibition, % at 10 µM; in the data active means inhibition above about 50%;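 further: promastigotes grown with compound for 44 hours at 28 °C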
WT yeast gro inh: growth inhibition of WT yeast, mitochondrial fusion screen; mitochondrial fusion phenotypic screen, WT strain; inhibition, % at 10 µM; 190,000 compounds, 2.1% hits; AID 1362; in the data active means inhibition above about 58%; tested in S. cerevisiae
Diaphorase act: counter-screen for diaphorase-based assays: diaphorase activators and chemical reducers | Diaphorase/resazurin coupled assay, resorufin fluorescence, 16 min; active compounds read high; 1 = vehicle wells, 0 = NADH-free wells | 190,000 compounds, 0.005% hits | AID 1229 | activation factor at 20 µM;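 active means diaphorase activity raised at least twofold by the compound at 20 µM; inactive means activation factor below 2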
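Test system: Clostridium kluyveri diaphorase, purified enzyme; input: enzyme 0.07 U/mL final; buffer or medium: 50 mM HEPES pH 7.4 with 4.542 mM MgCl2, 0.005% Tween 20; also added: 0.114 mM NADH and 0.1 mM resazurin, final amounts; schedule: 16 min enzyme reaction, ambient temperature; technique: fluorescence of resorufin, 544 nm excitation, 590 nm emission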
PMI act hi M6P: increases human PMI activity with near-saturating mannose 6-phosphate; P34949; coupled PMI enzyme assay, resazurin fluorescence, 20 min; active compounds read high; 1 = untreated enzyme, 0 = substrate-free blank; activation factor at 20 µM; 190,000 compounds, 0.34% hits; AID 1216;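 active means activation factor of 2 or more at 20 µM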
Target sequence (P34949 whole entry, looked up): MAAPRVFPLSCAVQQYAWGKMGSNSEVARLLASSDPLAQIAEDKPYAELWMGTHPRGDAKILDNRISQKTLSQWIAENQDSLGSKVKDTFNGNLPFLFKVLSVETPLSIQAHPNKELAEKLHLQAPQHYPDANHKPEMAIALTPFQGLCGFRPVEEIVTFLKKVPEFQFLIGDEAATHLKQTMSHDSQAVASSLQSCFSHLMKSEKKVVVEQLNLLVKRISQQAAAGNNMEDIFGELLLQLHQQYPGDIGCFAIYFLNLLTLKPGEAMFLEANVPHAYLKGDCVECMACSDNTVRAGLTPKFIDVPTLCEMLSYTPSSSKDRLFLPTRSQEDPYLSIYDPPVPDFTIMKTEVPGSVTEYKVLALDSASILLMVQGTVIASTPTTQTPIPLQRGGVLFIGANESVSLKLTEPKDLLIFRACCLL
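Material: human phosphomannose isomerase with PGI, G6PDH, diaphorase coupling enzymes; amount: PMI at 15 ng/mL final; also added: Mannose-6-phosphate 1.0 mM (near-saturating) plus 0.22 mM NADP+; incubation: enzyme reaction with compound 20 min at room temperature; signal: resorufin fluorescence (Ex 544/Em 590 nm) from resazurin via diaphorase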
PMI activator: increases human mannose-6-phosphate isomerase activity; P34949; purified human PMI, coupled resazurin fluorescence, 20 min; active compounds read high; 1 = vehicle control, 0 substrate-free wells; activation factor at 20 µM; 190,000 compounds, 0.005% hits; AID 1214;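 active means activation factor of 2 or more at 20 µM, relative to plate controls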
Active calls of the source: *; nt = no result given.

SMILES	Lmaj promast	WT yeast gro inh	Diaphorase act	PMI act hi M6P	PMI activator
CC1SC(C)C(=O)N(CC(=O)NC2CCCCC2)C1=O (stereo not given)	-4	-3	1.1	1.1	1.2
CC(Nc1ccc(Cl)cc1)c1cc(Cl)ccc1O (stereo not given)	29	74*	0.9	0.9	1
COc1cc(/C=C(\CC(=O)O)c2nc3ccccc3s2)cc(OC)c1O	-7	1	0.7	0.8	1
CCCNC(=O)Nc1cc(OCC)c(N2CCOCC2)cc1OCC	-6	7	0.7	0.4	0.8
COc1ccc(CCC(=O)NNC(=S)Nc2cccc(C(C)=O)c2)cc1	-2	1	1	1.1	1
COc1ccc(C(=O)C2CCCN(Cc3cnc(N4CCOCC4)s3)C2)c(OC)c1 (stereo not given)	84*	6	0.9	0.9	0.8
CCN(CC)S(=O)(=O)c1cc(C(=O)N2CCc3ccccc32)ccc1Cl	75*	15	0.9	1	1
COc1cc(C)ccc1OCCOCCOc1ccccc1Br	1	5	0.9	1	1
O=C(NCC(c1cccnc1)N1CCN(c2ccc(F)cc2)CC1)c1ccc(F)cc1 (stereo not given)	88*	13	1	1.1	1
CCOC(=O)C1CCCN(Cc2nc(N)nc(Nc3ccc(Cl)cc3)n2)C1 (stereo not given)	71*	8	0.9	1.1	0.9
COc1ccc(NC(=O)CCCn2c(=O)c3sccc3n(Cc3ccccc3C)c2=O)cc1	89*	11	0.9	1	0.9
C/C(=N\NC(=O)c1nn(C)c(C)c1Br)c1ccc(NC(=O)c2ccccc2F)cc1	-5	0	0.9	0.9	1
O=C(O)c1ccc2c(c1)C(=O)N(N1C(=O)c3ccccc3C1=O)C2=O	47	-11	0.9	1.1	1.1
c1ccc(-c2nc(NCCCN3CCOCC3)c3ccccc3n2)cc1	62*	-8	1	1	0.9
CSc1nc(Cl)c(Cc2ccc(OC(C)C)cc2)c(N(C)C)n1	7	63*	0.9	0.9	1
Cc1ccc(C2CN=NC23CCc2ccccc2C3=O)cc1 (stereo not given)	-4	16	1	1	1
c1ccc2c(c1)ncn2-c1ncnc2sc3c(c12)CCCC3	-3	12	0.9	0.9	0.9
c1ccc(CCCCNCC2COc3ccccc3O2)cc1 (stereo not given)	87*	13	0.9	0.9	0.9
CCN1CCN(S(=O)(=O)c2cccc([N+](=O)[O-])c2)CC1	0	3	0.8	0.8	0.9
Cc1cc(C)c2oc(C(=O)Nc3ccc(S(=O)(=O)N4CCC(C)CC4)cc3)cc(=O)c2c1	87*	13	0.7	1	1
C=CCOc1c(Br)cc(/C=N/Nc2ccc(C(=O)O)cc2)cc1OCC	-14	63*	0.8	1	1
COc1cc(C(=O)NNC(=S)NCc2ccco2)cc(OC)c1OC	-5	-11	1	1	1.1
C/C(=N\NC(=O)C1=NNC(=O)C1C)c1cccs1 (stereo not given)	1	18	0.9	0.9	1.1
O=c1c(N2CCOCC2)coc2ccccc12	-3	-18	1.3	2.8*	1.8
Nc1c2c(nc3sc4c(c13)CCCCC4)CCCCC2	63*	41	0.9	1	1
SMILES	Lmaj promast	WT yeast gro inh	Diaphorase act	PMI act hi M6P	PMI activator
CC(C)CCN1CCN(Cc2ccsc2)CC1CCO (stereo not given)	-3	-12	1	1	1
Cc1ccc(O)c(NC(=O)c2cccc(NC(=O)c3ccco3)c2)c1	98*	18	1	1.1	1.1
CCn1c(SCC(=O)c2c[nH]c3ccccc23)nnc1-c1cccs1	0	-4	0.9	0.9	0.9
O=C(NCc1ccccc1)C(c1ccccc1)N(Cc1ccc2c(c1)OCO2)C(=O)Cc1cccs1 (stereo not given)	79*	29	0.9	1.3	1.3
O=C(CC(c1ccccc1)c1cc(Br)ccc1O)NCc1ccco1 (stereo not given)	99*	28	0.8	0.9	0.8
CCOC(=O)C1=C(C)NC2=C(C(=O)CC(C)(C)C2)C1c1ccc2c(c1)CCCN2C (stereo not given)	21	-1	0.9	2*	1.5
O=C(COc1ccc(C(=S)N2CCOCC2)cc1Cl)Nc1ccccc1Cl	-5	-5	1	1	0.8
COc1ccc(C(=O)NCC(c2cccnc2)N2CCN(c3ccc(F)cc3)CC2)cc1OC (stereo not given)	97*	-6	0.9	1	1
